We go through 22 compounds from ChEMBL document CHEMBL1128595, “Synthesis and biological activity of 7-alkylidenecephems” (J Med Chem, 1995).

The target of data set [1] is T1, Beta-lactamase (Enterobacter cloacae, UniProt P05364). In words: The concentration of compound to inhibit beta-lactamase was measured on Enterobacter cloacae SC 12368. Format: functional.
Data set [2] concerns the target T1, Beta-lactamase. In words: The concentration of compound to inhibit beta-lactamase was measured on Enterobacter cloacae P99. Format: functional.
In data set [3] the target is T2, Beta-lactamase TEM (Escherichia coli, UniProt P62593). In words: (§1) The concentration of compound to inhibit beta-lactamase was measured on Escherichia coli WC3310. The format is functional. The essentials:
(§2)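 TEM-2 β-lactamase partially purified from E. coli W3310 (freeze-thaw lysis, DNase, Sephadex G-75 gel filtration). Enzyme preincubated with varied inhibitor in 50 mM phosphate buffer pH 7.2 at 25 °C for 10 min.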

For data set [4], the target named is T1, Beta-lactamase. Put plainly: The concentration of compound to inhibit Beta-lactamase was measured on Enterobacter cloacae P99. Format: functional.
Data set [5] deals with T1, Beta-lactamase. In words: The concentration of compound to inhibit Beta-lactamase was measured on Enterobacter cloacae SC 12368. Format: functional.
In data set [6] the target is T2, Beta-lactamase TEM. In words: (§3) The concentration of compound to inhibit Beta-lactamase was measured on Escherichia coli WC3310. Format: functional. The essentials: (§4)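 TEM-2 β-lactamase partially purified from E. coli W3310 (freeze-thaw lysis, DNase, Sephadex G-75 gel filtration). Enzyme preincubated with varied inhibitor in 50 mM phosphate buffer pH 7.2 at 25 °C for 10 min. Aliquot then diluted into nitrocefin (the more concentrated standard solution), and hydrolysis rate read at 482 nm.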

The target of data set [7] is T2, Beta-lactamase TEM. The description is as §1. Format: functional. The procedure, abridged:
as §4
The source holds these as a separate data set.

A short description of data set [8]: The pseudo second order rate constant of inhibition (k3'') was measured by using Kitz and Wilson method. Format: ADME. The essentials:
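Kitz–Wilson analysis with E. cloacae P99 β-lactamase in 50 mM phosphate pH 7.2 at 25 °C. Enzyme incubated with five inhibitor concentrations (assay 2.8 × 10⁻⁸ to 1.4 × 10⁻⁷ M; enzyme 2.56 nM final). Aliquots taken at 30 s intervals over 5 min, diluted into nitrocefin (0.19 mM), absorbance at 482 nm read for 10 s. Reciprocal rate constants plotted against reciprocal inhibitor concentration.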

Data set [9] concerns the target T2, Beta-lactamase TEM. The data set is described as §3. Format: functional. The essentials: as §2
This is another data set of the same source.

T2 sequence (P62593 whole entry): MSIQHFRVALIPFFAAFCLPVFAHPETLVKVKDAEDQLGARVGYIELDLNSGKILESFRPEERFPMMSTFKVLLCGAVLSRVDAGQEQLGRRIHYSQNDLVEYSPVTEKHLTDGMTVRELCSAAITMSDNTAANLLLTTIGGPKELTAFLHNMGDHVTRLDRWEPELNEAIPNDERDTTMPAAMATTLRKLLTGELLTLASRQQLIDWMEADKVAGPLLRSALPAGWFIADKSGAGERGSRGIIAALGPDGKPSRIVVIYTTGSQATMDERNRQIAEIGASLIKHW
T1 sequence (P05364 whole entry): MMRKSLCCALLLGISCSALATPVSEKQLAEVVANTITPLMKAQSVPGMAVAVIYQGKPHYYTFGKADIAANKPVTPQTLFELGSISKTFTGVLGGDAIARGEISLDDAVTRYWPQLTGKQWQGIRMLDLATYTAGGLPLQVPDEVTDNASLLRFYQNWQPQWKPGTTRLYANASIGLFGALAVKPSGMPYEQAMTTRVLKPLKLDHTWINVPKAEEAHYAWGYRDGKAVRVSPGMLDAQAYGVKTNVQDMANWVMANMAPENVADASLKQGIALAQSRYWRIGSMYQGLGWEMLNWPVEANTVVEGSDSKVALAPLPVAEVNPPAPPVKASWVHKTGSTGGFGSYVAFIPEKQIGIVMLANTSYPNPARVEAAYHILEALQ

Regarding `CC(=O)OCC1=C(C(=O)O)N2C(=O)C(=C(Br)Br)[C@H]2S(=O)(=O)C1`, the IC50 against Beta-lactamase [1], at Beta-lactamase [2] and on Beta-lactamase TEM [3] was over 20 µM throughout.
On to `CC(=O)OCC1=C(C(=O)O)N2C(=O)/C(=C/c3ccccc3)[C@H]2SC1`, for which the IC50 against Beta-lactamase [4], on Beta-lactamase [5] and on Beta-lactamase TEM [6] was over 20 µM throughout.
Turning to `CC(=O)OCC1=C(C(=O)O)N2C(=O)/C(=C/C(C)(C)C)[C@H]2SC1`, the IC50 against Beta-lactamase [1], against Beta-lactamase [2] and at Beta-lactamase TEM [7] was over 20 µM throughout.
For the compound `CC(=O)OCC1=C(C(=O)O)N2C(=O)/C(=C/C=O)[C@H]2SC1`, the results for the IC50 on Beta-lactamase [4], against Beta-lactamase [5] and against Beta-lactamase TEM [6] were 8.2 µM, 16.5 µM and over 20 µM, respectively.
`CC(=O)OCC1=C(C(=O)[O-])N2C(=O)/C(=C/c3ccccn3)[C@H]2S(=O)(=O)C1.[Na+]`: the IC50 came to 0.025 µM on Beta-lactamase [1], 0.025 µM at Beta-lactamase [2] and 0.8 µM on Beta-lactamase TEM [3]. Further, the k3' in data set [8] is 5.3e+06 L (M min)-1.
Regarding `CC(=O)OCC1=C(C(=O)O)N2C(=O)/C(=C/C(C)(C)C)[C@H]2S(=O)(=O)C1`, the IC50 against Beta-lactamase [1], on Beta-lactamase [2] and against Beta-lactamase TEM [7] was over 20 µM throughout.
On to `CC(=O)OCC1=C(C(=O)O)N2C(=O)/C(=C/CO)[C@H]2S(=O)(=O)C1`, for which the IC50 at Beta-lactamase [1], against Beta-lactamase [2] and against Beta-lactamase TEM [7] was over 20 µM each time.
Regarding `O=C([O-])[C@H]1/C(=C/CO)O[C@@H]2CC(=O)N21.[Na+]` [CLAVULANIC ACID (SODIUM)], the “k3'” value in data set [8] is 799 L (M min)-1.
`CC(=O)OCC1=C(C(=O)O)N2C(=O)/C(=C\Br)[C@H]2SC1`: the IC50 against Beta-lactamase [4], against Beta-lactamase [5] and on Beta-lactamase TEM [9] was over 20 µM each time.
On to `CC(=O)OCC1=C(C(=O)O)N2C(=O)C(=C(Cl)Cl)[C@H]2SC1`, for which the IC50 against Beta-lactamase [4], against Beta-lactamase [5] and against Beta-lactamase TEM [6] was over 20 µM throughout.
On to `CC(=O)OCC1=C(C(=O)O)N2C(=O)/C(=C\c3ccccc3)[C@H]2S(=O)(=O)C1`, for which the IC50 on Beta-lactamase [1], on Beta-lactamase [2] and on Beta-lactamase TEM [3] was over 20 µM throughout.
Regarding `CC(=O)OCC1=C(C(=O)O)N2C(=O)/C(=C/c3ccccn3)[C@H]2SC1`, the results for the IC50 against Beta-lactamase [4], against Beta-lactamase [5] and against Beta-lactamase TEM [6] were over 20 µM, over 20 µM and over 2 µM, respectively.
Regarding `CC(=O)/C=C1/C(=O)N2C(C(=O)O)=C(COC(C)=O)CS[C@H]12`, the IC50 at Beta-lactamase [4], at Beta-lactamase [5] and against Beta-lactamase TEM [6] was over 20 µM throughout.
With `CC(=O)OCC1=C(C(=O)O)N2C(=O)/C(=C/C(=O)OC(C)(C)C)[C@H]2SC1`, the 50% inhibitory concentration (IC50) was 2.5 µM against Beta-lactamase [4], over 20 µM on Beta-lactamase [5] and over 20 µM against Beta-lactamase TEM [6].
In the case of `CC(=O)OCC1=C(C(=O)O)N2C(=O)/C(=C\Br)[C@H]2S(=O)(=O)C1`, the IC50 at Beta-lactamase [1], against Beta-lactamase [2] and against Beta-lactamase TEM [7] was over 20 µM throughout.
In the case of `CC(=O)OCC1=C(C(=O)O)N2C(=O)/C(=C/C(=O)OC(C)(C)C)[C@H]2S(=O)(=O)C1`, the IC50 is 5.9 µM against Beta-lactamase [1], 7.8 µM against Beta-lactamase [2] and 0.005 µM on Beta-lactamase TEM [3].
On to `CC(=O)OCC1=C(C(=O)O)N2C(=O)C(=C(Br)Br)[C@H]2SC1`, for which the IC50 against Beta-lactamase [4], against Beta-lactamase [5] and at Beta-lactamase TEM [6] was over 20 µM throughout.
With `CC(=O)OCC1=C(C(=O)O)N2C(=O)/C(=C/c3ccccc3)[C@H]2S(=O)(=O)C1`, the IC50 on Beta-lactamase [1] is 6.8 µM; against Beta-lactamase [2] it was 6.25 µM; against Beta-lactamase TEM [3], over 20 µM.
The like results for `CC(=O)OCC1=C(C(=O)O)N2C(=O)C(=C(Cl)Cl)[C@H]2S(=O)(=O)C1` were, in that order, over 20 µM, over 20 µM and 8.3 µM.
With `C[C@]1(Cn2ccnn2)[C@H](C(=O)[O-])N2C(=O)C[C@H]2S1(=O)=O.[Na+]` [TAZOBACTAM SODIUM], in data set [8], the k3' was 74000 L (M min)-1.
With `CC(=O)OCC1=C(C(=O)[O-])N2C(=O)C(=C=CC(C)(C)C)[C@H]2S(=O)(=O)C1.[Na+]`, the half-inhibitory concentration (IC50) against Beta-lactamase [4] is 0.13 µM; on Beta-lactamase [5], 0.26 µM; on Beta-lactamase TEM [6] it was over 20 µM. The k3' in [8] is 1.7e+06 L (M min)-1.
On to `CON(C)C(=O)/C=C1/C(=O)N2C(C(=O)O)=C(COC(C)=O)CS[C@H]12`, for which the 50% inhibitory concentration (IC50) against Beta-lactamase [1], on Beta-lactamase [2] and against Beta-lactamase TEM [3] was over 20 µM throughout.

Usually IC50 stands for the concentration at which inhibition is half-maximal. Read a high IC50 as lower potency.
